Reference: ChEMBL document CHEMBL1134502, “Aromatic quinolinecarboxamides as selective, orally active antibody production inhibitors for prevention of acute xenograft rejection” (J Med Chem, 2001)

How the values were obtained:
[1] = system: Jurkat; assay: In vitro inhibition of Jurkat cell proliferation.; type: functional, cell-based; settings: Homo sapiens
In short: (§1)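 Murine B-cells stimulated with TNP-LPS (T-cell-independent type 1) were read for antibody production, the mouse MLR for T-cell activity, and Jurkat proliferation for cytotoxicity. Values are IC50 ± SE in µM, the mean of at least four independent determinations.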

[2] = species on record: Mus musculus; assay: In vitro T-cell immunosuppressive activity in the mouse mixed lymphocyte reaction (MLR); type: functional; in short: as §1
[3] = system: Mus musculus; assay: In vivo inhibition of TNP-specific immunoglobulin G production at 10 mg/kg/day oral administration.; type: functional
In short: (§2)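 OF1 mice were immunized iv with TNP-LPS and dosed on day 0 plus the three following days (four doses). The sc vehicle was polyethoxylated castor oil/EtOH; the po vehicle was Labrafil/EtOH/corn oil. Mice were bled on day 6, and serum DNP-specific IgM or IgG was titred by ELISA on DNP-BSA plates at a defined OD405.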

[4] = system: Mus musculus; assay: In vivo inhibition of TNP-specific immunoglobulin G production at 3 mg/kg/day subcutaneous administration.; type: functional; settings: sc; in short: as §2
[5] = system: Mus musculus; assay: In vivo inhibition of TNP-specific immunoglobulin G production at 30 mg/kg/day subcutaneous administration.; type: functional; settings: sc; in short: as §2
[6] = system: Mus musculus; assay: In vivo inhibition of TNP-specific immunoglobulin G production at 50 mg/kg/day subcutaneous administration.; type: functional; settings: sc; in short: as §2
[7] = system: Mus musculus; assay: In vivo inhibition of TNP-specific immunoglobulin M production at 10 mg/kg/day, po; type: functional; in short: as §2
[8] = system: Mus musculus; assay: In vivo inhibition of TNP-specific immunoglobulin M production at 3 mg/kg/day, sc; type: functional; settings: route subcutaneous; in short: as §2
[9] = system: Mus musculus; assay: In vivo inhibition of TNP-specific immunoglobulin M production at 30 mg/kg/day, sc; type: functional; settings: route subcutaneous; in short: as §2
[10] = system: Mus musculus; assay: In vivo inhibition of TNP-specific immunoglobulin M production at 50 mg/kg/day, sc; type: functional; settings: route subcutaneous; in short: as §2
[11] = system: Mus musculus; assay: Survival period of mice in days after xenotransplantation and for a dose of 3 mg/kg (Histology = antibody-mediated rejection).; type: functional
[12] = system: Mus musculus; assay: Survival period of mice in days after xenotransplantation and for a dose of 30 mg/kg (Histology = antibody-mediated rejection, Chronic rejection).; type: functional
[13] = system: Mus musculus; assay: Survival period of mice in days after xenotransplantation and for a dose of 50 mg/kg (Histology = no antibody-mediated rejection).; type: functional
[14] = In vitro inhibition of Ab formation from trinitrophenyl-lipopolysaccharide (TNP-LPS) B-cells.; type: functional; settings: Mus musculus; in short: as §1

Row | SMILES | IC50 [1] [µM] | IC50 [2] [µM] | inhibition in vivo at 10 mg/kg/day [3] [%] | inhibition in vivo at 3 mg/kg/day [4] [%] | inhibition in vivo at 30 mg/kg/day [5] [%] | inhibition in vivo at 50 mg/kg/day [6] [%] | inhibition in vivo at 10 mg/kg/day [7] [%] | inhibition in vivo at 3 mg/kg/day [8] [%] | inhibition in vivo at 30 mg/kg/day [9] [%] | inhibition in vivo at 50 mg/kg/day [10] [%] | Survival [11] [days] | Survival [12] [days] | Survival [13] [days] | IC50 [14] [µM]
1 | C/C=C/C[C@@H](C)[C@@H](O)[C@H]1C(=O)N[C@@H](CC)C(=O)N(C)CC(=O)N(C)[C@@H](CC(C)C)C(=O)N[C@@H](C(C)C)C(=O)N(C)[C@@H](CC(C)C)C(=O)N[C@@H](C)C(=O)N[C@H](C)C(=O)N(C)[C@@H](CC(C)C)C(=O)N(C)[C@@H](CC(C)C)C(=O)N(C)[C@@H](C(C)C)C(=O)N1C [CYCLOSPORINE] | > 10 |  |  |  |  |  |  |  |  |  |  |  |  | 
2 | Cc1oncc1C(=O)Nc1ccc(C(F)(F)F)cc1 [LEFLUNOMIDE] | 34.6 | 11.4 | < 0 | < 0 | 39 | 85 | 5 | < 0 | 37 | 71 | 7 | >7 | >28 | 5.1
